Laboratory results as given in ChEMBL document CHEMBL1142080, “In vitro activities of amphotericin B, caspofungin, itraconazole, posaconazole, and voriconazole against 45 clinical isolates of zygomycetes: comparison of CLSI M38-A, Sensititre YeastOne, and the Etest” (2007).
Values after ≈ are worked out from the molar mass of the structure shown.

Assays:
Format in all cases: functional
[1] = system: Syncephalastrum; assay: Antifungal activity against Syncephalastrum spp after 24 hrs
How it was run: (§1)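 Broth microdilution per CLSI M38-A, with plates incubated at 35°C and read at 24 and 48 h. Final well concentrations were 0.03 to 16 µg/ml for four agents and 0.250 to 256 µg/ml for the echinocandin. The MIC was the lowest concentration giving complete growth inhibition (MIC-0). For the echinocandin, the MEC was also read as the lowest concentration showing abnormal growth. QC strains were A. flavus ATCC 204304 and A. fumigatus ATCC 204305.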

[2] = system: Rhizomucor; assay: Antifungal activity against Rhizomucor spp after 48 hrs; how it was run: as §1
[3] = system: Syncephalastrum; assay: Antifungal activity against Syncephalastrum spp after 48 hrs; how it was run: as §1
[4] = system: Rhizopus; assay: Antifungal activity against Rhizopus spp after 48 hrs; how it was run: as §1
[5] = system: Rhizomucor; assay: Antifungal activity against Rhizomucor spp after 24 hrs; how it was run: as §1
[6] = system: Mucor; assay: Antifungal activity against Mucor spp after 48 hrs; how it was run: as §1
[7] = system: Absidia; assay: Antifungal activity against Absidia spp after 48 hrs; how it was run: as §1
[8] = system: Absidia; assay: Antifungal activity against Absidia spp after 24 hrs; how it was run: as §1
[9] = system: Cunninghamella; assay: Antifungal activity against Cunninghamella spp after 24 hrs; how it was run: as §1
[10] = system: Mucor; assay: Antifungal activity against Mucor spp after 24 hrs; how it was run: as §1
[11] = system: Rhizopus; assay: Antifungal activity against Rhizopus spp after 24 hrs; how it was run: as §1
[12] = system: Cunninghamella; assay: Antifungal activity against Cunninghamella spp after 48 hrs; how it was run: as §1

| SMILES | MIC50 [1] [µg/mL] | MIC90 [1] [µg/mL] | MIC50 [2] [µg/mL] | MIC90 [2] [µg/mL] | MIC50 [3] [µg/mL] | MIC90 [3] [µg/mL] | MIC50 [4] [µg/mL] | MIC90 [4] [µg/mL] | MIC50 [5] [µg/mL] | MIC90 [5] [µg/mL] | MIC50 [6] [µg/mL] | MIC90 [6] [µg/mL] | MIC50 [7] [µg/mL] | MIC90 [7] [µg/mL] | MIC50 [8] [µg/mL] | MIC90 [8] [µg/mL] | MIC50 [9] [µg/mL] | MIC90 [9] [µg/mL] | MIC50 [10] [µg/mL] | MIC90 [10] [µg/mL] | also measured |
| --- | --- | --- | --- | --- | --- | --- | --- | --- | --- | --- | --- | --- | --- | --- | --- | --- | --- | --- | --- | --- | --- |
| C[C@@H]1[C@H](O)[C@@H](C)/C=C/C=C/C=C/C=C/C=C/C=C/C=C/[C@H](O[C@@H]2O[C@H](C)[C@@H](O)[C@H](N)[C@@H]2O)C[C@@H]2O[C@](O)(C[C@@H](O)C[C@@H](O)[C@H](O)CC[C@@H](O)C[C@@H](O)CC(=O)O[C@H]1C)C[C@H](O)[C@H]2C(=O)O [AMPHOTERICIN B] | 0.125 (≈ 0.135 µM) | 1 (≈ 1.08 µM) | 1 (≈ 1.08 µM) | 1 (≈ 1.08 µM) | 0.125 (≈ 0.135 µM) | 2 (≈ 2.16 µM) | 1 (≈ 1.08 µM) | 2 (≈ 2.16 µM) | 1 (≈ 1.08 µM) | 1 (≈ 1.08 µM) | 1 (≈ 1.08 µM) | 2 (≈ 2.16 µM) | 0.5 (≈ 0.541 µM) | 4 (≈ 4.33 µM) | 1 (≈ 1.08 µM) | 4 (≈ 4.33 µM) | 2 (≈ 2.16 µM) | 4 (≈ 4.33 µM) | 1 (≈ 1.08 µM) | 1 (≈ 1.08 µM) | MIC50 [11]: 1 µg/mL (≈ 1.08 µM); MIC90 [11]: 2 µg/mL (≈ 2.16 µM); MIC50 [12]: 2 µg/mL (≈ 2.16 µM); MIC90 [12]: > 16 µg/mL |
| CC[C@H](C)C[C@H](C)CCCCCCCCC(=O)N[C@H]1C[C@@H](O)[C@@H](NCCN)NC(=O)[C@@H]2[C@@H](O)CCN2C(=O)[C@H]([C@H](O)CCN)NC(=O)[C@H]([C@H](O)[C@@H](O)c2ccc(O)cc2)NC(=O)[C@@H]2C[C@@H](O)CN2C(=O)[C@H]([C@@H](C)O)NC1=O [CASPOFUNGIN] | 256 (≈ 234 µM) | > 256 | > 256 | > 256 | 256 (≈ 234 µM) | > 256 | > 256 | > 256 | 256 (≈ 234 µM) | 256 (≈ 234 µM) | > 256 | > 256 | > 256 | > 256 | 256 (≈ 234 µM) | > 256 | 256 (≈ 234 µM) | > 256 | 256 (≈ 234 µM) | > 256 | minimal effective concentration ([1]; read-out: MEC): 8 µg/mL; minimal effective concentration ([2]; read-out: MEC): 64 µg/mL; minimal effective concentration ([3]; read-out: MEC): > 256 µg/mL; minimal effective concentration ([4]; read-out: MEC): 256 µg/mL; minimal effective concentration ([5]; read-out: MEC): 32 µg/mL; minimal effective concentration ([7]; read-out: MEC): 256 µg/mL; minimal effective concentration ([8]; read-out: MEC): 64 µg/mL; minimal effective concentration ([9]; read-out: MEC): 128 µg/mL; minimal effective concentration ([10]; read-out: MEC): 128 µg/mL; MIC50 [11]: > 256 µg/mL; MIC90 [11]: > 256 µg/mL; minimal effective concentration ([11]; read-out: MEC): 128 µg/mL; MIC50 [12]: 256 µg/mL (≈ 234 µM); MIC90 [12]: > 256 µg/mL; minimal effective concentration ([12]; read-out: MEC): 128 µg/mL |
| CCC(C)n1ncn(-c2ccc(N3CCN(c4ccc(OCC5COC(Cn6cncn6)(c6ccc(Cl)cc6Cl)O5)cc4)CC3)cc2)c1=O (stereo unspecified) [ITRACONAZOLE] | 1 (≈ 1.42 µM) | 1 (≈ 1.42 µM) | > 16 | > 16 | 1 (≈ 1.42 µM) | 8 (≈ 11.3 µM) | 4 (≈ 5.67 µM) | > 16 | 2 (≈ 2.83 µM) | 2 (≈ 2.83 µM) | 4 (≈ 5.67 µM) | > 16 | 1 (≈ 1.42 µM) | > 16 | 1 (≈ 1.42 µM) | > 16 | 1 (≈ 1.42 µM) | 4 (≈ 5.67 µM) | 1 (≈ 1.42 µM) | > 16 | MIC50 [11]: 1 µg/mL (≈ 1.42 µM); MIC90 [11]: > 16 µg/mL; MIC50 [12]: 1 µg/mL (≈ 1.42 µM); MIC90 [12]: 4 µg/mL (≈ 5.67 µM) |
| CC[C@@H]([C@H](C)O)n1ncn(-c2ccc(N3CCN(c4ccc(OC[C@@H]5CO[C@@](Cn6cncn6)(c6ccc(F)cc6F)C5)cc4)CC3)cc2)c1=O [POSACONAZOLE] | 0.25 (≈ 0.357 µM) | 0.5 (≈ 0.713 µM) | 2 (≈ 2.85 µM) | 2 (≈ 2.85 µM) | 0.5 (≈ 0.713 µM) | 0.5 (≈ 0.713 µM) | 0.5 (≈ 0.713 µM) | 1 (≈ 1.43 µM) | 0.5 (≈ 0.713 µM) | 0.5 (≈ 0.713 µM) | 0.5 (≈ 0.713 µM) | 2 (≈ 2.85 µM) | 0.5 (≈ 0.713 µM) | > 16 | 0.5 (≈ 0.713 µM) | 1 (≈ 1.43 µM) | 0.5 (≈ 0.713 µM) | 0.5 (≈ 0.713 µM) | 0.5 (≈ 0.713 µM) | 2 (≈ 2.85 µM) | MIC50 [11]: 0.5 µg/mL (≈ 0.713 µM); MIC90 [11]: 0.5 µg/mL (≈ 0.713 µM); MIC50 [12]: 0.5 µg/mL (≈ 0.713 µM); MIC90 [12]: 0.5 µg/mL (≈ 0.713 µM) |
| C[C@@H](c1ncncc1F)[C@](O)(Cn1cncn1)c1ccc(F)cc1F [VORICONAZOLE] | 4 (≈ 11.5 µM) | > 16 | > 16 | > 16 | > 16 | > 16 | 16 (≈ 45.8 µM) | > 16 | 16 (≈ 45.8 µM) | 16 (≈ 45.8 µM) | > 16 | > 16 | > 16 | > 16 | > 16 | > 16 | > 16 | > 16 | > 16 | > 16 | MIC50 [11]: 16 µg/mL (≈ 45.8 µM); MIC90 [11]: 16 µg/mL (≈ 45.8 µM); MIC50 [12]: > 16 µg/mL; MIC90 [12]: > 16 µg/mL |
